Measured values as given in ChEMBL document CHEMBL5724801, “EUbOPEN Chemogenomics Library - Multiplex” (2024).
Several values for one entry are separate records, joined by “and”; a condition that tells them apart may be missing. Equal values may be shown once.

System: HEK-293T
Assay: Multiplex assay against HEK293T
Type: toxicity, cell-based
Settings: human
How it was run: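 Compound was added to live cells that had been stained at seeding with Hoechst33342, BioTracker Green Microtubule Cytoskeleton Dye, MitoTracker Red and Annexin V Alexa Fluor 680, and imaging followed on a CQ1 microscope at 37°C and 5% CO2. CellPathfinder machine-learning gating divided cells into Hoechst high-intensity objects or normal cells, normal cells into healthy, pyknosed or fragmented nuclei, and pyknosed cells into mitotic or apoptotic. Tubulin, mitochondrial-mass and membrane-permeability phenotypes are per cents of healthy-nucleus cells.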

[1] = 12 h, 1 µM, compound concentration 1 uM
[2] = 12 h, 10 µM, compound concentration 10 uM
[3] = 24 h, 1 µM, compound concentration 1 uM
[4] = 24 h, 10 µM, compound concentration 10 uM
[5] = 48 h, 1 µM, compound concentration 1 uM
[6] = 48 h, 10 µM, compound concentration 10 uM

How did the “Population Apoptotic (%)” value [1] turn out when O=C(NCCN1CCC(n2c(=O)[nH]c3cc(Cl)ccc32)CC1)c1ccc(F)cc1 [HALOPEMIDE] was run?
The value was 46% and 43%.

And the “Population Fragmented Nuclei (%)” value [1]?
Its value is 5%.

And the “Population Healthy Nuclei (%)” value [1]?
The value was 81% and 79%.

And the “Population Hoechst High Intensity Objects (%)” value [1]?
The value was 7% and 10%.

And the “Population Membrane Permeable-Phenotype (%)” value [1]?
Its value is 0%.

And the “Population Mitochondria Different-Phenotype (%)” value [1]?
Its value is 54% and 62%.

And the “Population Mitotic Cells (%)” value [1]?
The value was 53% and 56%.

And the “Population Normal (%)” value [1]?
The value was 92% and 89%.

And the “Population Pyknosed Nuclei (%)” value [1]?
Its value is 13% and 15%.

And the “Population Tubulin-Different-Phenotype (%)” value [1]?
The value was 42% and 29%.

What about the “Total Cell Count” value [1] of the same molecule?
The value was 334 and 373.

And the “Population Apoptotic (%)” value [2]?
The value was 39% and 65%.

And the “Population Fragmented Nuclei (%)” value [2]?
Its value is 5% and 6%.

And the “Population Healthy Nuclei (%)” value [2]?
The value was 74% and 72%.

What about the “Population Hoechst High Intensity Objects (%)” value [2] of the same molecule?
The value was 14% and 13%.

What about the “Population Membrane Permeable-Phenotype (%)” value [2] of the same molecule?
The value was 0% and 1%.

And the “Population Mitochondria Different-Phenotype (%)” value [2]?
Its value is 76% and 84%.

What about the “Population Mitotic Cells (%)” value [2] of the same molecule?
Its value is 60% and 34%.

And the “Population Normal (%)” value [2]?
The value was 85% and 86%.

And the “Population Pyknosed Nuclei (%)” value [2]?
Its value is 20% and 21%.

What about the “Population Tubulin-Different-Phenotype (%)” value [2] of the same molecule?
The value was 68% and 59%.

And the “Total Cell Count” value [2]?
The value was 460 and 319.

And the “Population Apoptotic (%)” value [3]?
Its value is 40%.

What about the “Population Fragmented Nuclei (%)” value [3] of the same molecule?
The value was 7% and 9%.

What about the “Population Healthy Nuclei (%)” value [3] of the same molecule?
The value was 79%.

What about the “Population Hoechst High Intensity Objects (%)” value [3] of the same molecule?
The value was 3% and 6%.

What about the “Population Membrane Permeable-Phenotype (%)” value [3] of the same molecule?
The value was 1% and 0%.

What about the “Population Mitochondria Different-Phenotype (%)” value [3] of the same molecule?
The value was 35% and 37%.

And the “Population Mitotic Cells (%)” value [3]?
Its value is 59%.

And the “Population Normal (%)” value [3]?
The value was 96% and 93%.

What about the “Population Pyknosed Nuclei (%)” value [3] of the same molecule?
The value was 12% and 11%.

And the “Population Tubulin-Different-Phenotype (%)” value [3]?
Its value is 24% and 21%.

And the “Total Cell Count” value [3]?
The value was 471 and 508.

What about the “Population Apoptotic (%)” value [4] of the same molecule?
Its value is 27% and 64%.

And the “Population Fragmented Nuclei (%)” value [4]?
Its value is 8% and 9%.

And the “Population Healthy Nuclei (%)” value [4]?
Its value is 72% and 70%.

And the “Population Hoechst High Intensity Objects (%)” value [4]?
Its value is 8%.

And the “Population Membrane Permeable-Phenotype (%)” value [4]?
Its value is 1% and 0%.

And the “Population Mitochondria Different-Phenotype (%)” value [4]?
Its value is 63% and 78%.

What about the “Population Mitotic Cells (%)” value [4] of the same molecule?
The value was 72% and 35%.

What about the “Population Normal (%)” value [4] of the same molecule?
The value was 91%.

And the “Population Pyknosed Nuclei (%)” value [4]?
Its value is 19% and 20%.

And the “Population Tubulin-Different-Phenotype (%)” value [4]?
The value was 64% and 62%.

What about the “Total Cell Count” value [4] of the same molecule?
Its value is 580 and 361.

What about the “Population Apoptotic (%)” value [5] of the same molecule?
Its value is 30% and 28%.

And the “Population Fragmented Nuclei (%)” value [5]?
The value was 13%.

And the “Population Healthy Nuclei (%)” value [5]?
Its value is 79%.

And the “Population Hoechst High Intensity Objects (%)” value [5]?
The value was 1% and 3%.

And the “Population Membrane Permeable-Phenotype (%)” value [5]?
The value was 1% and 0%.

And the “Population Mitochondria Different-Phenotype (%)” value [5]?
Its value is 21%.

What about the “Population Mitotic Cells (%)” value [5] of the same molecule?
Its value is 69% and 71%.

What about the “Population Normal (%)” value [5] of the same molecule?
The value was 98% and 96%.

And the “Population Pyknosed Nuclei (%)” value [5]?
Its value is 6% and 7%.

What about the “Population Tubulin-Different-Phenotype (%)” value [5] of the same molecule?
Its value is 16% and 10%.

What about the “Total Cell Count” value [5] of the same molecule?
The value was 841 and 675.

And the “Population Apoptotic (%)” value [6]?
The value was 37% and 60%.

What about the “Population Fragmented Nuclei (%)” value [6] of the same molecule?
The value was 14%.

And the “Population Healthy Nuclei (%)” value [6]?
Its value is 72% and 74%.

What about the “Population Hoechst High Intensity Objects (%)” value [6] of the same molecule?
Its value is 8% and 6%.

What about the “Population Membrane Permeable-Phenotype (%)” value [6] of the same molecule?
Its value is 1%.

What about the “Population Mitochondria Different-Phenotype (%)” value [6] of the same molecule?
Its value is 57% and 64%.

And the “Population Mitotic Cells (%)” value [6]?
Its value is 62% and 40%.

What about the “Population Normal (%)” value [6] of the same molecule?
The value was 91% and 93%.

And the “Population Pyknosed Nuclei (%)” value [6]?
Its value is 12% and 11%.

And the “Population Tubulin-Different-Phenotype (%)” value [6]?
The value was 55%.

What about the “Total Cell Count” value [6] of the same molecule?
The value was 706 and 531.

How did the “Population Apoptotic (%)” value [1] turn out when c1cc(OCCCN2CCCCC2)ccc1CN1CCCCC1 [JNJ-5207852] was run?
The value was 36% and 47%.

And the “Population Fragmented Nuclei (%)” value [1]?
The value was 6% and 10%.

What about the “Population Healthy Nuclei (%)” value [1] of the same molecule?
Its value is 84% and 75%.

What about the “Population Hoechst High Intensity Objects (%)” value [1] of the same molecule?
Its value is 5%.

What about the “Population Membrane Permeable-Phenotype (%)” value [1] of the same molecule?
Its value is 0%.

And the “Population Mitochondria Different-Phenotype (%)” value [1]?
Its value is 36% and 53%.

And the “Population Mitotic Cells (%)” value [1]?
The value was 63% and 52%.

What about the “Population Normal (%)” value [1] of the same molecule?
The value was 94%.

And the “Population Pyknosed Nuclei (%)” value [1]?
The value was 8% and 13%.

What about the “Population Tubulin-Different-Phenotype (%)” value [1] of the same molecule?
Its value is 21% and 17%.

What about the “Total Cell Count” value [1] of the same molecule?
The value was 577 and 310.

What about the “Population Apoptotic (%)” value [2] of the same molecule?
Its value is 40% and 66%.

What about the “Population Fragmented Nuclei (%)” value [2] of the same molecule?
Its value is 7%.

And the “Population Healthy Nuclei (%)” value [2]?
Its value is 75% and 67%.

And the “Population Hoechst High Intensity Objects (%)” value [2]?
Its value is 7% and 11%.

And the “Population Membrane Permeable-Phenotype (%)” value [2]?
Its value is 0% and 1%.

What about the “Population Mitochondria Different-Phenotype (%)” value [2] of the same molecule?
Its value is 63% and 69%.

What about the “Population Mitotic Cells (%)” value [2] of the same molecule?
Its value is 59% and 33%.

What about the “Population Normal (%)” value [2] of the same molecule?
The value was 92% and 88%.

And the “Population Pyknosed Nuclei (%)” value [2]?
The value was 17% and 24%.

And the “Population Tubulin-Different-Phenotype (%)” value [2]?
Its value is 52% and 41%.

And the “Total Cell Count” value [2]?
The value was 328 and 259.

What about the “Population Apoptotic (%)” value [3] of the same molecule?
Its value is 25% and 41%.

What about the “Population Fragmented Nuclei (%)” value [3] of the same molecule?
Its value is 6% and 11%.

What about the “Population Healthy Nuclei (%)” value [3] of the same molecule?
The value was 82% and 79%.

And the “Population Hoechst High Intensity Objects (%)” value [3]?
Its value is 5% and 3%.

What about the “Population Membrane Permeable-Phenotype (%)” value [3] of the same molecule?
Its value is 1% and 0%.

What about the “Population Mitochondria Different-Phenotype (%)” value [3] of the same molecule?
Its value is 20% and 30%.

And the “Population Mitotic Cells (%)” value [3]?
The value was 74% and 58%.

And the “Population Normal (%)” value [3]?
Its value is 94% and 96%.

What about the “Population Pyknosed Nuclei (%)” value [3] of the same molecule?
The value was 11% and 9%.

And the “Population Tubulin-Different-Phenotype (%)” value [3]?
The value was 15% and 12%.

And the “Total Cell Count” value [3]?
The value was 710 and 447.

And the “Population Apoptotic (%)” value [4]?
The value was 47% and 65%.

And the “Population Fragmented Nuclei (%)” value [4]?
Its value is 9% and 8%.

And the “Population Healthy Nuclei (%)” value [4]?
The value was 77% and 79%.

What about the “Population Hoechst High Intensity Objects (%)” value [4] of the same molecule?
The value was 6% and 5%.

What about the “Population Membrane Permeable-Phenotype (%)” value [4] of the same molecule?
The value was 1% and 2%.

What about the “Population Mitochondria Different-Phenotype (%)” value [4] of the same molecule?
Its value is 47% and 50%.

And the “Population Mitotic Cells (%)” value [4]?
Its value is 52% and 34%.

What about the “Population Normal (%)” value [4] of the same molecule?
The value was 93% and 94%.

What about the “Population Pyknosed Nuclei (%)” value [4] of the same molecule?
The value was 13% and 11%.

What about the “Population Tubulin-Different-Phenotype (%)” value [4] of the same molecule?
Its value is 44% and 35%.

And the “Total Cell Count” value [4]?
Its value is 414 and 322.

And the “Population Apoptotic (%)” value [5]?
The value was 17% and 23%.

And the “Population Fragmented Nuclei (%)” value [5]?
Its value is 14% and 11%.

And the “Population Healthy Nuclei (%)” value [5]?
Its value is 80% and 83%.

What about the “Population Hoechst High Intensity Objects (%)” value [5] of the same molecule?
The value was 2% and 1%.

And the “Population Membrane Permeable-Phenotype (%)” value [5]?
Its value is 1%.

What about the “Population Mitochondria Different-Phenotype (%)” value [5] of the same molecule?
The value was 12% and 17%.

And the “Population Mitotic Cells (%)” value [5]?
Its value is 82% and 76%.

What about the “Population Normal (%)” value [5] of the same molecule?
The value was 97% and 98%.

And the “Population Pyknosed Nuclei (%)” value [5]?
Its value is 5% and 4%.

And the “Population Tubulin-Different-Phenotype (%)” value [5]?
The value was 11% and 9%.

And the “Total Cell Count” value [5]?
Its value is 1128 and 746.

And the “Population Apoptotic (%)” value [6]?
The value was 34% and 52%.

And the “Population Fragmented Nuclei (%)” value [6]?
The value was 13%.

What about the “Population Healthy Nuclei (%)” value [6] of the same molecule?
The value was 77% and 75%.

And the “Population Hoechst High Intensity Objects (%)” value [6]?
Its value is 8% and 9%.

What about the “Population Membrane Permeable-Phenotype (%)” value [6] of the same molecule?
Its value is 1%.

And the “Population Mitochondria Different-Phenotype (%)” value [6]?
The value was 29% and 38%.

What about the “Population Mitotic Cells (%)” value [6] of the same molecule?
Its value is 65% and 47%.

What about the “Population Normal (%)” value [6] of the same molecule?
The value was 91% and 90%.

And the “Population Pyknosed Nuclei (%)” value [6]?
Its value is 8% and 10%.

And the “Population Tubulin-Different-Phenotype (%)” value [6]?
Its value is 28% and 30%.

And the “Total Cell Count” value [6]?
The value was 619 and 424.
